Active and inactive are the calls of the source. No cut-off for these calls is given here.
Columns and labels:
[1] = target: STE20/SPS1-related proline-alanine-rich protein kinase (Rattus norvegicus, UniProt O88506); test: Inhibition of TAMRA-labelled WNK4 binding to recombinant rat C-terminal GST-fused SPAK (452 to 553 residues) expressed in Escherichia coli BL21 measured for 15 secs by FCS assay
Procedure, shortened: (§1)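 GST-fused rat SPAK CCT (residues 452–553) expressed in E. coli BL21 with IPTG induction for 16 h at 28°C, then glutathione-affinity purified. TAMRA-labelled WNK4 RFQV peptide (2.7 nM final) incubated with 0.5 µM GST–SPAK-CCT in PBS with 0.05% Tween 20 and 1% DMSO for 30 min at 25°C. An AFQV-mutant peptide served as negative control. Binding read by FCS with 15 s acquisition, five measurements per sample, and IC50 calculated from the data.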

[2] = target: STE20/SPS1-related proline-alanine-rich protein kinase (Rattus norvegicus) (UniProt O88506); test: Inhibition of TAMRA-labelled WNK4 binding to recombinant rat C-terminal GST-fused SPAK (452 to 553 residues) expressed in Escherichia coli BL21 at > 10^-5 M measured for 15 secs by FCS assay; procedure, shortened: as §1
[3] = tested on: HEK-293T; test: Cytotoxicity against HEK293T cells at 100 uM after 40 hrs by CCK8 assay; assay type: cell-based; conditions: human
[4] = tested on: Mus musculus; test: In-vivo inhibition of WNK signaling pathway in C57BL/6 mouse assessed as reduction in NKCC2 phosphorylation at 5 to 20 mg/kg, ip after 90 mins by immunoblotting analysis; assay type: functional, organism-based
Procedure, shortened: (§2)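 Male-unspecified C57BL/6 mice, 10 weeks old, given a single ip injection of 5, 10 or 20 mg/kg in 100 µL DMSO, with DMSO-alone controls. Kidneys taken 90 min later and homogenized in ice-cold 1% Triton X-100 buffer. Nuclear fraction removed, lysate denatured at 60°C for 20 min, and protein measured by Bradford. Total and phospho forms of SPAK, NCC (pSer71), NKCC1 (pThr206) and NKCC2 detected by quantitative immunoblotting.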

[5] = tested on: Mus musculus; test: In-vivo inhibition of WNK signaling pathway in C57BL/6 mouse assessed as reduction in NKCC1 phosphorylation at 5 to 20 mg/kg, ip after 90 mins by immunoblotting analysis; assay type: functional, organism-based; procedure, shortened: as §2
[6] = tested on: Mus musculus; test: In-vivo inhibition of WNK signaling pathway in ip dosed C57BL/6 mouse assessed as reduction in phosphorylated NCC level after 90 mins by immunoblotting analysis; assay type: functional, organism-based; procedure, shortened: as §2
[7] = tested on: HEK-293T; test: Cytotoxicity against HEK293T cells after 40 hrs by CCK8 assay; assay type: cell-based; conditions: Homo sapiens

Structure (SMILES) | IC50 [1] [µM] | further results
N#Cc1ccc(NC(=O)Nc2ccc3c(N)c4cc(O)ccc4nc3c2)cc1 | 2.6 | 
CCOc1ccc2nc3cc(NC(=O)c4ccc(C#N)cc4)ccc3c(Oc3ccccc3)c2c1 |  | inhibition [2]: inactive
CCOc1ccc2nc3cc(NC(=O)c4ccc(Cl)cc4)ccc3c(N)c2c1 | 49 | 
CCOc1ccc2nc3cc(NC(=O)c4cccc(C#N)c4)ccc3c(N)c2c1 | 2.6 | 
CCOc1ccc2nc3cc(NC(=O)c4ccccc4)ccc3c(N)c2c1 | 28.2 | 
COc1ccc2nc3cc(NC(=O)Nc4ccc(C#N)cc4)ccc3c(N)c2c1 | 4.8 | Activity [3]: Non-Toxic; inhibition [4]: Active; inhibition [5]: Active; inhibition [6]: Dose-dependent effect
CCOc1ccc2nc3cc(NC(=O)c4cc(C(F)(F)F)cc(C(F)(F)F)c4)ccc3c(N)c2c1 | > 100 | 
CCOc1ccc2nc3cc(NCc4ccc(OC)cc4OC)ccc3c(N)c2c1 | 21.1 | 
CCOc1ccc2nc3cc(NC(=O)c4ccc5ccccc5c4)ccc3c(N)c2c1 | 7.6 | 
CCOc1ccc2nc3cc(NC(=O)c4ccc(C(=O)OC)cc4)ccc3c(N)c2c1 |  | inhibition [2]: inactive
CCOc1ccc2nc3cc(NC(=O)c4cccc([N+](=O)[O-])c4)ccc3c(N)c2c1 | 3.9 | 
CCOc1ccc2nc3cc(NC(=O)c4ccc([N+](=O)[O-])cc4)ccc3c(N)c2c1 | 20.9 | 
CCOc1ccc2nc3cc(NCc4cccs4)ccc3c(N)c2c1 | 53.5 | 
CCOc1ccc2nc3cc(NC(C)=O)ccc3c(N)c2c1 |  | inhibition [2]: inactive
CCOc1ccc2nc3cc(NC(=O)c4ccco4)ccc3c(N)c2c1 | 8.2 | 
CCOc1ccc2nc3cc(NCc4ccco4)ccc3c(N)c2c1 | 15.4 | IC50 [7]: 4.2 µM
CCOc1ccc2nc3cc(NC(=O)c4ccc(F)cc4)ccc3c(N)c2c1 | 36.9 | 
CCOc1ccc2nc3cc(NC(=O)c4ccc(C#N)cc4)ccc3c(N)c2c1 | 6.9 | inhibition [4]: Active; inhibition [5]: Active; IC50 [7]: 25 µM; inhibition [6]: Dose-dependent effect
CCOc1ccc2nc3cc(NCc4ccccc4)ccc3c(N)c2c1 | 35.6 | 
CCOc1ccc2nc3cc(NC(=O)c4ccc(C#N)cc4)ccc3cc2c1 |  | inhibition [2]: inactive
